Experimental data as given in article PMC11601626 (bioRxiv, 2024).
Numbering of substitutions follows the chain as printed. Numbers in names are those of the source.

How the values were obtained:
[1] = system: HeLa cells (control and ∆PHRF1); assay: Zeocin DNA damage recovery assay, γH2A.X intensity/nucleus, HeLa; format: cell-based, human; conditions: qGAM; 50 μg/mL zeocin 30 minutes, washout 0-26 h; p-value 4.79x10-5 (Wald)
[2] = target: unmodified biotinylated nucleosome (EpiCypher) (human) (UniProt P68431); assay: BLI
HCT116 cells [3] = assay: Live-cell imaging growth analysis; format: cell-based, human; conditions: ∆PHRF1 HCT116 cells, complemented; no zeocin; Incucyte, one week; n = 3
Outline: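 Control+EV, ∆PHRF1+EV and WT- or P221L-complemented ∆PHRF1 lines were grown in McCoy's 5A with 10% FBS and penicillin/streptomycin at 37°C, 5% CO₂. They were harvested near 70% confluence and seeded at 1,000 cells/well in biological triplicate. Imaging began immediately: every 4 h for one week, 10X objective, four fields per well. Confluence was scored as percentage of area occupied by cells.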

HCT116 cells [4] = assay: Colony formation assay under zeocin; format: cell-based, human; conditions: ∆PHRF1 HCT116 cells, complemented; effect greater with WT than P221L
Outline: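 Cells were Control+EV, ∆PHRF1+EV, and ∆PHRF1 complemented with 3XFlag-PHRF1 WT or P221L. They were harvested near 70% confluence and seeded at 500 cells/well in biological triplicate, then left to adhere overnight at 37°C. Medium was replaced with zeocin at 0, 0.375, 0.75 and 1.5 µg/mL for 9 days undisturbed. Cells were fixed in 4% formaldehyde and stained with 0.5% crystal violet; growth area was measured per imaged well.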

GST-PHRF1^RP(P221L) = assay: Histone peptide microarray with GST-PHRF1^RP; format: binding, human; conditions: over 300 differentially-modified histone peptides
[5] = system: biotinylated unmodified nucleosomes; assay: Biolayer interferometry; format: binding; conditions: BLI; protein 25 to 1.625 μM; pH 7.0; 37°C; KD n.d.
[6] = system: differentially modified biotinylated nucleosomes; assay: Nucleosome pulldown assay; format: binding; conditions: 2.5 pmol protein, 12.5 pmol nucleosomes, pH 7.5, 4°C overnight
Outline: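 Binding buffer: 50 mM Tris-HCl pH 7.5, 150 mM NaCl, 0.5% BSA, 0.1% NP-40, 10% glycerol. GST-PHRF1 RP, PHD or RP(P221L) was mixed with the modified biotinylated nucleosomes. Beads were washed three times in binding buffer, 5 min each at 4°C with rotation, then taken up in SDS loading dye. Immunoblots used anti-GST for PHRF1 and anti-H3 for nucleosome presence.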

H3 (1–20)-FAM = assay: Histone peptide fluorescence polarization; format: binding; conditions: protein 50 to 0.0061 μM, pH 8.0, KD n.d.
[7] = system: differentially modified biotinylated nucleosomes; assay: dCypher nucleosome alphascreen binding assay; conditions: GST-PHRF1^RP 3 nM, nucleosomes 10 nM, duplicate

In the case of `Cc1c(N)nc([C@H](CC(N)=O)NC[C@H](N)C(N)=O)nc1C(=O)N[C@H](C(=O)N[C@H](C)[C@@H](O)[C@H](C)C(=O)N[C@H](C(=O)NCCC1=N[C@@H](c2nc(C(=O)NCCCCN=C(N)N)cs2)CS1)[C@@H](C)O)[C@@H](O[C@@H]1O[C@@H](CO)[C@@H](O)[C@H](O)[C@@H]1O[C@H]1O[C@H](CO)[C@@H](O)[C@H](OC(N)=O)[C@@H]1O)c1cnc[nH]1` [zeocin, phleomycin D1], the “Parametric Coefficient, γH2A.X intensity/nucleus, ∆PHRF1 vs Control” value [1] is reported as −345.25.

“GST-PHRF1^RP (RING-PHD region of PHRF1, residues 107-232) (from UniProt Q9P1Y6 107-232) (domain or fragment)” gave a Kd [2] of 1010 nM.

In the case of “3XFlag-PHRF1^P221L: 3XFlag-tagged PHRF1 P221L mutant expressed by lentivirus in HCT116 ∆PHRF1 cells”, the “rescue of growth under normal conditions, in words” value (HCT116 cells [3]) is reported as “partially rescuing the growth phenotype” and the “rescue of colony growth at 0.375 μg/mL zeocin, in words” value (HCT116 cells [4]) is reported as “partial rescue of growth”.

“3XFlag-PHRF1^WT: N-terminally 3XFlag-tagged PHRF1 expressed by lentivirus in HCT116 ∆PHRF1 cells” was tested, and the “rescue of growth under normal conditions, in words” value (HCT116 cells [3]) was “largely rescued the growth defects” and the “rescue of colony growth at 0.375 μg/mL zeocin, in words” value (HCT116 cells [4]) was “partial rescue of growth”.

B1: GST-PHRF1^RP(P221L): GST-PHRF1^RP with P221 mutated to leucine (protein)
chain: SCPICLNAFRDQAVGTPENCAHYFCLDCIVEWSKNANSCPVDRTLFKCICIRAQFGGKILRKIPVENTKASEEEEDPTFCEVCGRSDREDRLLLCDGCDAGYHMECLDPPLQEVLVDEWFCPECAA
modifications: left off: GST, end not stated, kept
With B1 the “binding to histone peptides, in words” value (GST-PHRF1^RP(P221L)) was “virtually no binding to any histone peptide on the microarray”, the “binding to nucleosomes, in words” value [5] was “no detectable binding to nucleosomes” and the “nucleosome interaction of P221L mutant, in words” value [6] was “abolished all nucleosome interaction”. The “binding to H3 1–20(FAM), in words” value (H3 (1–20)-FAM) was “little to no observable binding”.

B2: GST-PHRF1^RP: GST-tagged PHRF1 RING-PHD region, residues 107–232 of PHRF1 (protein)
chain: B1 chain with L115P
modifications: left off: GST, end not stated, kept
B2 was tested, and the “nucleosome binding, H3K9me3 versus unmodified, in words” value [7] was “heightened binding”.
